# Tests used:
# Type in all cases: functional
# Bacillus cereus [1] = assay: Antibacterial activity against Bacillus cereus NCTC 14579 assessed as growth inhibition after 24 hrs by Kirby-Bauer disc diffusion method relative to ampicillin
# In short: (§1)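 Modified Kirby-Bauer disc diffusion on Mueller-Hinton agar spread with broth culture at about 10^8 cells/ml. Blank 8.0 mm paper discs were impregnated with test solution. Ampicillin discs at the same concentration and solvent served as positive control, and solvent discs as negative control. Plates were incubated at 35–37 °C, and inhibition-zone diameter (mm) was read at 24 h by caliper. % activity index = zone relative to ampicillin.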
# Bacillus cereus [2] = assay: Antibacterial activity against Bacillus cereus NCTC 14579 assessed as growth inhibition after 24 hrs by Kirby-Bauer disc diffusion method; in short: as §1
# Serratia marcescens [3] = assay: Antibacterial activity against Serratia marcescens IMRU 70 assessed as growth inhibition after 24 hrs by Kirby-Bauer disc diffusion method relative to ampicillin; parameters: concentration or dose not given beside the values; in short: as §1
# Proteus mirabilis [4] = assay: Antibacterial activity against Proteus mirabilis NCTC 289 assessed as growth inhibition after 24 hrs by Kirby-Bauer disc diffusion method relative to ampicillin; parameters: concentration or dose not given beside the values; in short: as §1
# Serratia marcescens [5] = assay: Antibacterial activity against Serratia marcescens IMRU 70 assessed as growth inhibition after 24 hrs by Kirby-Bauer disc diffusion method; in short: as §1
# Proteus mirabilis [6] = assay: Antibacterial activity against Proteus mirabilis NCTC 289 assessed as growth inhibition after 24 hrs by Kirby-Bauer disc diffusion method; in short: as §1
# Staphylococcus aureus [7] = assay: Antibacterial activity against Staphylococcus aureus NCTC 7447 assessed as growth inhibition after 24 hrs by Kirby-Bauer disc diffusion method; in short: as §1
# Staphylococcus aureus [8] = assay: Antibacterial activity against Staphylococcus aureus NCTC 7447 assessed as growth inhibition after 24 hrs by Kirby-Bauer disc diffusion method relative to ampicillin; parameters: concentration or dose not given beside the values; in short: as §1
SMILES,Activity_index (Bacillus cereus [1]),diameter of the inhibition zone (DIZ) (Bacillus cereus [2]),Activity_index (Serratia marcescens [3]),Activity_index (Proteus mirabilis [4]),diameter of the inhibition zone (DIZ) (Serratia marcescens [5]),diameter of the inhibition zone (DIZ) (Proteus mirabilis [6]),diameter of the inhibition zone (DIZ) (Staphylococcus aureus [7]),Activity_index (Staphylococcus aureus [8])
C/C(=N\NC1=NC(=O)C(C)S1)c1ccc(N2CCOCC2)cc1 (stereo unspecified),21.74%,5 mm,10.52%,9.52%,2 mm,2 mm,5 mm,20.83%
C/C(=N\Nc1nc(C)cs1)c1ccc(N2CCOCC2)cc1,13.04%,3 mm,15.72%,9.52%,2 mm,2 mm,5 mm,20.83%
C/C(=N\NC1=NC(=N)CS1)c1ccc(N2CCOCC2)cc1,17.39%,4 mm,15.72%,9.52%,3 mm,2 mm,5 mm,20.83%
C/C(=N/NC(=O)/C(C#N)=C1/SC=C(c2ccccc2)N1c1ccccc1)c1ccc(N2CCOCC2)cc1,17.39%,4 mm,15.72%,9.52%,3 mm,2 mm,5 mm,20.83%
CC1=C(O)N(c2ccccc2)/C(=C(/C#N)C(=O)N/N=C(/C)c2ccc(N3CCOCC3)cc2)S1,13.04%,3 mm,15.72%,14.28%,3 mm,3 mm,5 mm,20.83%
C/C(=N/NC(=O)c1sc(=S)n(-c2ccccc2)c1N)c1ccc(N2CCOCC2)cc1,13.04%,3 mm,15.72%,9.52%,2 mm,2 mm,4 mm,16.67%
C/C(=N/NC(=O)c1sc(=S)n(-c2ccc3ccccc3c2)c1N)c1ccc(N2CCOCC2)cc1,13.04%,3 mm,15.72%,9.52%,2 mm,2 mm,5 mm,20.83%
Cc1ccc(/C=N/c2nc(-c3ccc(N4CCOCC4)cc3)cs2)cc1,17.39%,4 mm,15.72%,9.52%,3 mm,2 mm,4 mm,16.67%
CC(=O)N(C(C)=O)c1nc(-c2ccc(N3CCOCC3)cc2)cs1,17.39%,4 mm,15.72%,14.28%,2 mm,3 mm,5 mm,20.83%
CC1(C)S[C@@H]2[C@H](NC(=O)[C@H](N)c3ccccc3)C(=O)N2[C@H]1C(=O)O [AMPICILLIN],,23 mm,,,21 mm,21 mm,24 mm,

# — ChEMBL document CHEMBL2401617, “Synthesis and biological evaluation of some novel thiazole compounds as potential anti-inflammatory agents” (2013)
